# 14-3-3 Bad PPI: inhibitors of 14-3-3 zeta/Bad binding, primary screen, biochemical, TR-FRET, bovine 14-3-3 zeta; 14-3-3 protein zeta/delta (Bos taurus), P63103; TR-FRET 14-3-3zeta/Dy647-pBad peptide displacement, 1 h; inhibition, % at 21.7 µM; 220,000 compounds, 0.71% hits;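 active = inhibition above about 70%, limit read from the data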;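 note: 0% = full 14-3-3 plus peptide FRET controls and 100% = background without 14-3-3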
# Runt-SMMHC FRET: inhibitors of RUNX1 Runt–CBFb-SMMHC binding, primary screen, biochemical, FRET, Cerulean-Runt, Venus-CBFb-SMMHC, uHTS; Runt-related transcription factor 1 (Homo sapiens) + Core-binding factor subunit beta …; Cerulean-Runt/Venus-CBFb-SMMHC FRET ratio 530/480, 1 h; inhibition, % at 20 µM; 220,000 compounds, 0.74% hits;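 active = mean inhibition across duplicate retests at 20 µM reaching about 50%, limit read from the data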;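 note: 0% = DMSO wells and 100% = wells with excess untagged CBFb-SMMHC; inhibitors lower the FRET ratio by blocking Runt binding to CBFb-SMMHC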
# Hck-Nef inh: inhibitors of Nef-activated human Hck kinase, primary screen, biochemical, Z-Lyte FRET, 384-well, Hck-YEEI; inhibition, % at 20 µM; 220,000 compounds, 0.68% hits; Recombinant Hck-YEEI plus Nef, Z-Lyte FRET kinase assay; AID 463187, 2010; Tyrosine-protein kinase HCK (Homo sapiens), P08631;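 active = Hck-Nef kinase inhibition above about 50%, limit read from the data; inactive = inhibition below that limit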;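 note: 0% = DMSO with Hck plus Nef and 100% = Hck alone without Nef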
# Target sequence (P08631 whole entry, looked up): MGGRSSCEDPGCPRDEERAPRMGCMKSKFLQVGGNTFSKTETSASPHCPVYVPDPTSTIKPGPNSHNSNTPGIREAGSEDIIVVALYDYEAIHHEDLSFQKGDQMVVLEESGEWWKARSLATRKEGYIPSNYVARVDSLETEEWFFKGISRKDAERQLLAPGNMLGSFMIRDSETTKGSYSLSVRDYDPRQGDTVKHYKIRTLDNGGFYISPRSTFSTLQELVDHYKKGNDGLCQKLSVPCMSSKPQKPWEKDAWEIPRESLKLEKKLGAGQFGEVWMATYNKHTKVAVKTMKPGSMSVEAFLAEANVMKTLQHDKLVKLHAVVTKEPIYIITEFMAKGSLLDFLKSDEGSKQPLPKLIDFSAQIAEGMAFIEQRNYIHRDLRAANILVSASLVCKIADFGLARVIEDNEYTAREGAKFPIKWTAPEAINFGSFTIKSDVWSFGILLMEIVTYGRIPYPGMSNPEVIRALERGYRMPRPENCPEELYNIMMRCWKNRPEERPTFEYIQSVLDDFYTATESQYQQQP
# Tb hexokinase: Trypanosoma brucei hexokinase 1 inhibitors, primary screen, biochemical, G6PDH-coupled NADH absorbance, MLSCN library | hexokinase 1 [Trypanosoma brucei] | recombinant TbHK1, G6PDH-coupled NADH A340 | inhibition, % at 10 µM | 220,000 compounds, 0.11% hits | AID 1430, 2008;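 active = inhibition of 50% or more in the single-dose primary screen; inactive = inhibition below 50%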
# RanGTP-Impb inh: inhibitors of RanGTP-importin-beta interaction, primary screen, biochemical, FRET, CFP-Ran, YFP-importin-beta, homogeneous. cell-free CFP-Ran/YFP-importin-beta FRET ratio. inhibition, % (no concentration beside the values). AID 2216, 2009. 300,000 compounds, 1.1% hits. Ran GTPase (GTP-bound) - importin-beta complex;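 active = more than half of the replicate wells show a fall in the fluorescence ratio signal beyond about 16%, limit read from the data, passing the limit was not always enough; inconclusive = exactly half of the replicate wells pass the set limit; inactive = fewer than half of replicates pass the limit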;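 note: 0% = DMSO wells and 100% = Ran loaded with GDP instead of GTP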
# Runt-CBFb FRET: inhibitors of RUNX1 Runt–CBFb binding, primary screen, biochemical, FRET, Cerulean-Runt, Venus-CBFb, uHTS; inhibition, % at 20 µM; AID 1496, 2009; 220,000 compounds, 0.46% hits; Cerulean-Runt/Venus-CBFb FRET ratio 530/480, 1 h; Runt-related transcription factor 1 (Homo sapiens) + Core-binding factor subunit beta …;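 active = inhibition over about 50% at 20 µM in the single-dose screen, limit read from the data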;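 note: 0% = DMSO wells and 100% = excess unlabeled CBFb competitor control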
#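 Buffer or medium: Tris pH 7.5 buffer with BSA. Assay system: Cerulean-labeled Runt domain protein. Amount: each fluorescent fusion protein 100 nM. Read-out basis: loss of energy transfer signal. Incubation: 1 h compound exposure, room temperature. Probe or stimulus: Venus-CBFb binding partner, 100 nM. Detection: FRET, excitation 422 nm, emission at 530 and 480 nm.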
# The depositor's hits bear a star; ? = inconclusive; . = not tested or not shown; [ ] = remark or other dose. In the library only some 2.2% were active in any assay of this set; here they are far more common.
SMILES,14-3-3 Bad PPI,Runt-SMMHC FRET,Hck-Nef inh,Tb hexokinase,RanGTP-Impb inh,Runt-CBFb FRET
CCc1nc(N[C@H](C(=O)O)C(C)C)c2oc3ccccc3c2n1,5,1,4,-1,4,1
COc1ccc(CCNc2ncnc3c2oc2ccccc23)cc1OC,85*,0,1,5,?,-2
CN(C)CCNc1c2c(c(C#N)c3nc4ccccc4n13)CCCC2,.,62*,25,-6,-3,21
NC(=NCCc1ccccc1)NS(=O)(=O)c1ccccc1,-4,2,2,1,-1,-1
Cc1ccc(Cl)cc1Nc1nc(-c2sc(NC(=O)c3ccccc3)nc2C)cs1,83*[fluorescence artefact?],6,7,-68,-4,4
CCN(CC(=O)Nc1ccc2c(c1)OCCO2)C(=O)c1ccc(Cl)cc1Cl,.,.,.,.,-1,.
N#CC1=C(N)N(c2ccccc2C#N)C2=C(C(=O)CCC2)C1c1ccsc1 (stereo not given),-9,18,1,-7,30*,15
CC1=C(C(=O)Nc2ccccc2)C(c2ccc3c(c2)OCO3)C2=C(CCCC2=O)N1 (stereo not given),10,-5,-7,-13,1,1
CCOc1ccc2nc(SCC#N)c(C#N)cc2c1,3,-8,1,1,-1,3
Nc1cccc2nc3ccccc3cc12,-2,58*,76*,-13,176*,20
O=Cc1c(N2CCN(CCO)CC2)nc2ccccn2c1=O,.,.,.,.,79*,.
COc1ccc2c(c1)nc(SCC(=O)c1ccc(Br)s1)n2C,84*,13,0,-7,5,10
CN(C)c1ccnc(-n2cccc2/C=N/OCc2cccc(F)c2)c1C#N,80*,0,0,-14,-1,2
Cc1ccc(S(=O)(=O)Cn2nnnc2C(CC(C)C)N2CCN(C3CCCC3)CC2)cc1 (stereo not given),.,.,.,.,5,.
CC(=O)c1cc(CC(=O)N2CCc3c([nH]c4ccccc34)C2c2ccccn2)cs1 (stereo not given),-18,.,21,-11,1,.
O=C(NC1(C(F)(F)F)N=C2SCCN2C1=O)c1cccnc1 (stereo not given),-13,-2,4,2,-2,1
C/C(=N\Nc1ccc(F)cc1F)c1cccs1,-16,-3,21,-7,0,0
Cn1cc(CNCCN2CCCCC2=O)c(-c2cccc(Cl)c2)n1,-17,2,25,1,-5,0
CCCCCCc1cc2cc(S(=O)(=O)c3ccc(F)cc3)c(=O)oc2cc1O,-2,63*,120*,-6,167*,19
CC(C)[N+]1=C2C=CC=CC=C2SC12C([N+](=O)[O-])=CC(=[N+]([O-])[O-])C=C2[N+](=O)[O-] (stereo not given),2,-1,0,10,?,4
Cc1c(Cc2ccccc2)c(=O)oc2c(CN(C)C)c(O)c(Cl)cc12,21,90*,116*,-21,71*,126*
CN(NC(=O)c1ccccc1F)c1ccc([N+](=O)[O-])cn1,2,-15,10,-57,?,0
Fc1ccc(C2CC(c3cccs3)=NN2c2ccccc2)cc1 (stereo not given),-3,79*,39,-5,1,25
CCN1/C(=C2\OC(=S)N(C)C2=O)Sc2ccccc21,21,64*,7,-9,-4,14
NS(=O)(=O)c1ccc(CCNC(=O)CCCCCn2c(=S)[nH]c3ccc(Br)cc3c2=O)cc1,36,-5,50*,24,-2,-4
COCCN(C(=O)COC(=O)Cc1coc2cc3c(cc12)CCC3)c1c(N)n(Cc2ccccc2)c(=O)[nH]c1=O,.,.,.,.,1,.
O=C(CSc1ccccn1)Nc1nc2ccc(Br)cc2s1,10,4,0,1,10,-2
